Active and inactive are the calls of the source. The calls are words filed in the database; no cut-off is given here.
Tests used:
Leishmania donovani [1] = assay: Antileishmanial activity against Leishmania donovani MHOM/IN/90/GE1F8R promastigotes after 72 hrs by Alamarblue assay; format: functional, organism-based
Procedure, shortened: (§1)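 Log-phase promastigotes (10⁵/well, grown in Schneider's medium with 10% FBS at 26 °C) added to serial compound dilutions in phenol red-free RPMI 1640 with 10% heat-inactivated FBS, plus 10% alamarBlue. Incubated 72 h at 27 °C in the dark. Read at 560 nm against 590 nm reference. Single-concentration screen at 25 µM. IC50 by non-linear regression. Three experiments, each in duplicate.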

Leishmania amazonensis [2] = assay: Antileishmanial activity against Leishmania amazonensis MHOM/BR/77/LTB0016 promastigotes after 72 hrs by Alamarblue assay; format: functional, organism-based; conditions: MHOM/BR/77/LTB0016, 72 h; procedure, shortened: as §1
Leishmania donovani [3] = assay: Antileishmanial activity against Leishmania donovani MHOM/IN/90/GE1F8R promastigotes at 25 uM after 72 hrs by Alamarblue assay relative to control; format: functional; procedure, shortened: as §1
Leishmania amazonensis [4] = assay: Antileishmanial activity against Leishmania amazonensis MHOM/BR/77/LTB0016 promastigotes at 25 uM after 72 hrs by Alamarblue assay relative to control; format: functional; procedure, shortened: as §1
Leishmania amazonensis [5] = assay: Induction of mitochondrial membrane potential loss in Leishmania amazonensis MHOM/BR/77/LTB0016 promastigotes at antileishmanial IC90 after 24 hrs by JC-1 staining-based spectrofluorometric analysis; format: functional, organism-based
Leishmania amazonensis [6] = assay: Antileishmanial activity against Leishmania amazonensis MHOM/BR/77/LTB0016 amastigotes infected in mouse J774A.1 cells assessed as reduction in transformation of rescued amastigotes to promastiogtes after 24 hrs by Alamarblue assay; format: functional, organism-based; conditions: MHOM/BR/77/LTB0016, J774.A1, 24 h
[7] = Cytotoxicity against mouse J774A.1 cells; format: cell-based, J774.A1
[8] = Selectivity index, ratio of CC50 for mouse J774A.1 cells to IC50 for Leishmania amazonensis MHOM/BR/77/LTB0016 amastigotes infected in mouse J774A.1 cells; format: toxicity, cell-based; conditions: read-out: Ratio CC50/IC50
Procedure, shortened: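 SI = CC50 in J774A.1 macrophages divided by IC50 against intracellular L. amazonensis amastigotes.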

Leishmania amazonensis [9] = assay: Potency index, ratio of miltefosine IC50 to compound IC50 for Leishmania amazonensis MHOM/BR/77/LTB0016 amastigotes infected in mouse J774A.1 cells; format: functional
Leishmania donovani [10] = assay: Antileishmanial activity against Leishmania donovani MHOM/SD/00/1S-2D promastigotes preincubated for 2 hrs followed by compound wash measured after 48 hrs by MTT assay; format: functional, organism-based

## CN(CCO)C1=Cc2cccc3cccc(c23)C1=O
Leishmania donovani [1]
  IC50: > 25 µM
Leishmania amazonensis [2]
  IC50: > 25 µM
Leishmania donovani [3]
  Activity: <25%
Leishmania amazonensis [4]
  Activity: <25%

## O=C1C=Cc2cccc3ccc(Nc4ccccn4)c1c23
Leishmania donovani [1]
  IC50: > 25 µM
Leishmania amazonensis [2]
  IC50: > 25 µM

## CCCNC1=CC(=O)c2cccc3cccc1c23
Leishmania donovani [1]
  IC50: > 25 µM
Leishmania amazonensis [2]
  IC50: > 25 µM

## O=C1C=C(N2CCCCC2)c2cccc3cccc1c23
Leishmania donovani [1]
  IC50: > 25 µM
Leishmania amazonensis [2]
  IC50: > 25 µM

## O=C1C=Cc2cccc3ccc(N4CCCCC4)c1c23
Leishmania donovani [1]
  IC50: > 25 µM
Leishmania amazonensis [2]
  IC50: > 25 µM

## CN(C)CCNc1ccc2cccc3c2c1C(=O)C=C3
Leishmania donovani [1]
  IC50: 2.8 µM
Leishmania amazonensis [2]
  IC50: 1.4 µM
Leishmania amazonensis [5]
  Activity: Active
Leishmania amazonensis [6]
  IC50: 0.7 µM
[7]
  CC50: 38.9 µM
[8]
  selectivity ratio: 55.6

## O=C1C(Nc2ccccn2)=Cc2cccc3cccc1c23
Leishmania donovani [1]
  IC50: > 25 µM
Leishmania amazonensis [2]
  IC50: > 25 µM

## CN(C)CCNC1=CC(=O)c2cccc3cccc1c23
Leishmania donovani [1]
  IC50: 4.3 µM
Leishmania amazonensis [2]
  IC50: 2.1 µM
Leishmania amazonensis [5]
  Activity: Active
Leishmania amazonensis [6]
  IC50: 0.6 µM
[7]
  CC50: 95.6 µM
[8]
  selectivity ratio: 159
Leishmania amazonensis [9]
  Ratio IC50: 3 - 5

## O=C1C(O)=Cc2cccc3ccc(-c4ccccc4)c1c23
Leishmania donovani [10]
  IC50: 35 to 40 µM

## O=C1C=C(N2CCOCC2)c2cccc3cccc1c23
Leishmania donovani [1]
  IC50: > 25 µM
Leishmania amazonensis [2]
  IC50: > 25 µM

## Nc1ccc2cccc3c2c1C(=O)C=C3
Leishmania donovani [1]
  IC50: > 25 µM
Leishmania amazonensis [2]
  IC50: 26.2 µM

## O=C1C(Nc2cccnc2)=Cc2cccc3cccc1c23
Leishmania donovani [1]
  IC50: > 25 µM
Leishmania amazonensis [2]
  IC50: > 25 µM
Leishmania donovani [3]
  Activity: <25%
Leishmania amazonensis [4]
  Activity: <25%

## O=C1C=C(N2CCN(c3ncccn3)CC2)c2cccc3cccc1c23
Leishmania donovani [1]
  IC50: > 25 µM
Leishmania amazonensis [2]
  IC50: > 25 µM

## CN(C)CCNC1=Cc2cccc3cccc(c23)C1=O
Leishmania donovani [1]
  IC50: 9.6 µM
Leishmania amazonensis [2]
  IC50: 6 µM
Leishmania amazonensis [5]
  Activity: Active
Leishmania amazonensis [6]
  IC50: 0.9 µM
[7]
  CC50: 122 µM
[8]
  selectivity ratio: 136
Leishmania amazonensis [9]
  Ratio IC50: 3 - 5

## CCCNC1=Cc2cccc3cccc(c23)C1=O
Leishmania donovani [1]
  IC50: > 25 µM
Leishmania amazonensis [2]
  IC50: > 25 µM
Leishmania donovani [3]
  Activity: <25%
Leishmania amazonensis [4]
  Activity: <25%

## O=C1C(N2CCN(Cc3ccccc3)CC2)=Cc2cccc3cccc1c23
Leishmania donovani [1]
  IC50: 26.4 µM
Leishmania amazonensis [2]
  IC50: 24 µM
Leishmania amazonensis [5]
  Activity: inactive
Leishmania amazonensis [6]
  IC50: 2.4 µM
[7]
  CC50: 122 µM
[8]
  selectivity ratio: 51

## O=C1C=Cc2cccc3ccc(N4CCN(c5ncccn5)CC4)c1c23
Leishmania donovani [1]
  IC50: > 25 µM
Leishmania amazonensis [2]
  IC50: > 25 µM

## CN(CCO)c1ccc2cccc3c2c1C(=O)C=C3
Leishmania donovani [1]
  IC50: > 25 µM
Leishmania amazonensis [2]
  IC50: > 25 µM

## O=C1C(N2CCN(c3ncccn3)CC2)=Cc2cccc3cccc1c23
Leishmania donovani [1]
  IC50: > 25 µM
Leishmania amazonensis [2]
  IC50: > 25 µM

## O=C1C=Cc2cccc3ccc(NCc4ccccc4)c1c23
Leishmania donovani [1]
  IC50: 8.3 µM
Leishmania amazonensis [2]
  IC50: 3.5 µM
Leishmania amazonensis [5]
  Activity: Active
Leishmania amazonensis [6]
  IC50: 2.3 µM
[7]
  CC50: 9.4 µM
[8]
  selectivity ratio: 4.1

## O=C1C=C(N2CCN(Cc3ccccc3)CC2)c2cccc3cccc1c23
Leishmania donovani [1]
  IC50: 24 µM
Leishmania amazonensis [2]
  IC50: 9.7 µM
Leishmania amazonensis [5]
  Activity: Active
Leishmania amazonensis [6]
  IC50: 1.1 µM
[7]
  CC50: 28.5 µM
[8]
  selectivity ratio: 26

## O=C1C=Cc2cccc3ccc(N4CCN(Cc5ccccc5)CC4)c1c23
Leishmania donovani [1]
  IC50: 14 µM
Leishmania amazonensis [2]
  IC50: 11.6 µM
Leishmania amazonensis [5]
  Activity: inactive
Leishmania amazonensis [6]
  IC50: 0.6 µM
[7]
  CC50: 91.7 µM
[8]
  selectivity ratio: 153
Leishmania amazonensis [9]
  Ratio IC50: 3 - 5

## N#Cc1ccc(Nc2ccc3cccc4c3c2C(=O)C=C4)cc1
Leishmania donovani [1]
  IC50: > 25 µM
Leishmania amazonensis [2]
  IC50: > 25 µM

## O=C1C=Cc2c(N3CCN(Cc4ccccc4)CC3)ccc3cccc1c23
Leishmania donovani [1]
  IC50: 26.3 µM
Leishmania amazonensis [2]
  IC50: 17.5 µM

## CCCCCCCCCCCCCCCCOP(=O)([O-])OCC[N+](C)(C)C [MILTEFOSINE]
Leishmania donovani [1]
  IC50: 3.3 µM
Leishmania amazonensis [2]
  IC50: 6.5 µM
Leishmania amazonensis [5]
  Activity: Active
Leishmania amazonensis [6]
  IC50: 3.1 µM
[7]
  CC50: 73.7 µM
[8]
  selectivity ratio: 23.8

## O=C1C=Cc2c(NCc3ccccc3)ccc3cccc1c23
Leishmania donovani [1]
  IC50: > 25 µM
Leishmania amazonensis [2]
  IC50: > 25 µM

## O=C1C=Cc2cccc3ccc(O)c1c23
Leishmania donovani [1]
  IC50: > 25 µM
Leishmania amazonensis [2]
  IC50: > 25 µM

## CCCNc1ccc2cccc3c2c1C(=O)C=C3
Leishmania donovani [1]
  IC50: > 25 µM
Leishmania amazonensis [2]
  IC50: > 25 µM

## O=C1C=Cc2cccc3ccc(Nc4ccccc4)c1c23
Leishmania donovani [1]
  IC50: > 25 µM
Leishmania amazonensis [2]
  IC50: > 25 µM

## COC1=Cc2cccc3ccc(-c4ccccc4)c(c23)C1=O
Leishmania donovani [10]
  IC50: 35 to 40 µM

## O=C1C=C(NCc2ccccc2)c2cccc3cccc1c23
Leishmania donovani [1]
  IC50: > 25 µM
Leishmania amazonensis [2]
  IC50: > 25 µM

## O=C1C(NCc2ccccc2)=Cc2cccc3cccc1c23
Leishmania donovani [1]
  IC50: > 25 µM
Leishmania amazonensis [2]
  IC50: > 25 µM

## O=C1C(Nc2ccccc2)=Cc2cccc3cccc1c23
Leishmania donovani [1]
  IC50: > 25 µM
Leishmania amazonensis [2]
  IC50: > 25 µM

## CN(CCO)C1=CC(=O)c2cccc3cccc1c23
Leishmania donovani [1]
  IC50: > 25 µM
Leishmania amazonensis [2]
  IC50: > 25 µM

## O=C1C=Cc2cccc3ccc(N4CCOCC4)c1c23
Leishmania donovani [1]
  IC50: > 25 µM
Leishmania amazonensis [2]
  IC50: > 25 µM

## NC1=Cc2cccc3cccc(c23)C1=O
Leishmania donovani [1]
  IC50: > 25 µM
Leishmania amazonensis [2]
  IC50: > 25 µM
Leishmania donovani [3]
  Activity: <25%
Leishmania amazonensis [4]
  Activity: <25%

## O=C1C=Cc2cccc3ccc(Nc4cccnc4)c1c23
Leishmania donovani [1]
  IC50: > 25 µM
Leishmania amazonensis [2]
  IC50: > 25 µM

## N#Cc1ccc(NC2=Cc3cccc4cccc(c34)C2=O)cc1
Leishmania donovani [1]
  IC50: > 25 µM
Leishmania amazonensis [2]
  IC50: > 25 µM

## O=C1C=Cc2cccc3ccc(NCCO)c1c23
Leishmania donovani [1]
  IC50: > 25 µM
Leishmania amazonensis [2]
  IC50: 27.4 µM

## CN(C)CCNc1ccc2cccc3c2c1C=CC3=O
Leishmania donovani [1]
  IC50: 32.7 µM
Leishmania amazonensis [2]
  IC50: 7.2 µM

## O=C1C(N2CCOCC2)=Cc2cccc3cccc1c23
Leishmania donovani [1]
  IC50: > 25 µM
Leishmania amazonensis [2]
  IC50: > 25 µM

## O=C1C=Cc2cccc3cccc1c23 [PERINAPHTHENONE]
Leishmania donovani [1]
  IC50: > 25 µM
Leishmania amazonensis [2]
  IC50: > 25 µM
